ChEMBL document CHEMBL3399968, “Diarylsulfonamides and their bioisosteres as dual inhibitors of alkaline phosphatase and carbonic anhydrase: Structure activity relationship and molecular modelling studies” (Bioorg Med Chem, 2015)

Legend:
[1] = target: T1, Alkaline phosphatase, tissue-nonspecific isozyme (Bos taurus, UniProt P09487); test: Inhibition of bovine kidney non-specific alkaline phosphatase using CDP-star chemiluminescent substrate assessed as change in luminescence by spectrophotometric method
T1 sequence (P09487 whole entry): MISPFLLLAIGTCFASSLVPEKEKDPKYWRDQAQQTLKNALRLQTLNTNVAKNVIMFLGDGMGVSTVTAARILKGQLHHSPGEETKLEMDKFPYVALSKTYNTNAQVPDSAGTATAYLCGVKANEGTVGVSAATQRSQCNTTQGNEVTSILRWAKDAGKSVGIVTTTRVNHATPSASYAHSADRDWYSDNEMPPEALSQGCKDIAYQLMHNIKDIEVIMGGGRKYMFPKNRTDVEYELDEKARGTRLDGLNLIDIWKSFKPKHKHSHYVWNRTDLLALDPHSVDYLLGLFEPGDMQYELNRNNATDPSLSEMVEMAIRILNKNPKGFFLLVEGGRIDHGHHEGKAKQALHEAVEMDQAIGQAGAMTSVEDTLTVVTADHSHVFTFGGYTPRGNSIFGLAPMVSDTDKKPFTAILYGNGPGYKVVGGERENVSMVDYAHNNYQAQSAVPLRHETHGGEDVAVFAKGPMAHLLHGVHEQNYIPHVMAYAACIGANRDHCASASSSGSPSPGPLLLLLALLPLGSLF

[2] = target: Carbonic anhydrase 2 (Bos taurus, UniProt P00921); test: Inhibition of bovine carbonic anhydrase 2 assessed as hydrolysis of p-nitrophenyl acetate after 30 mins by spectrophotometric method
[3] = target: Intestinal-type alkaline phosphatase (Bos taurus, UniProt P19111); test: Inhibition of calf intestinal alkaline phosphatase using CDP-star chemiluminescent substrate assessed as change in luminescence by spectrophotometric method
[4] = target: T2, Alkaline phosphatase, tissue-nonspecific isozyme (Bos taurus) (UniProt P09487); test: Inhibition of bovine kidney non-specific alkaline phosphatase using CDP-star chemiluminescent substrate assessed as change in luminescence at 0.2 mM by spectrophotometric method
T2 sequence (whole entry): T1 sequence (P09487 whole entry)
Summary of the method: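 Buffer: 8 M DEA pH 9.8, 2.5 mM MgCl2, 0.05 mM ZnCl2. Compound 0.2 mM, final DMSO 1% (v/v), with TNAP (1:800 dilution, 0.8 units/mL); pre-incubated 3–5 min at 37 °C, luminescence pre-read; CDP-star added to 110 µM final; 15 min at 37 °C, after-read. Percent inhibition vs uninhibited control; levamisole 2 mM per well as positive control.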

[5] = target: Carbonic anhydrase 2 (Bos taurus) (UniProt P00921); test: Inhibition of bovine carbonic anhydrase 2 assessed as hydrolysis of p-nitrophenyl acetate at 0.5 mM after 30 mins by spectrophotometric method
Summary of the method: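 Bovine CA (50 U/well) in 50 mM Tris-sulfate pH 7.6 with 0.1 mM ZnCl2; compound at 0.5 mM in 1% DMSO; pre-incubated 10 min at 25 °C, pre-read at 348 nm; p-nitrophenyl acetate added to 0.6 mM final; 30 min at 25 °C, read at 348 nm.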

Intestinal-type alkaline phosphatase, sequence (P19111 whole entry): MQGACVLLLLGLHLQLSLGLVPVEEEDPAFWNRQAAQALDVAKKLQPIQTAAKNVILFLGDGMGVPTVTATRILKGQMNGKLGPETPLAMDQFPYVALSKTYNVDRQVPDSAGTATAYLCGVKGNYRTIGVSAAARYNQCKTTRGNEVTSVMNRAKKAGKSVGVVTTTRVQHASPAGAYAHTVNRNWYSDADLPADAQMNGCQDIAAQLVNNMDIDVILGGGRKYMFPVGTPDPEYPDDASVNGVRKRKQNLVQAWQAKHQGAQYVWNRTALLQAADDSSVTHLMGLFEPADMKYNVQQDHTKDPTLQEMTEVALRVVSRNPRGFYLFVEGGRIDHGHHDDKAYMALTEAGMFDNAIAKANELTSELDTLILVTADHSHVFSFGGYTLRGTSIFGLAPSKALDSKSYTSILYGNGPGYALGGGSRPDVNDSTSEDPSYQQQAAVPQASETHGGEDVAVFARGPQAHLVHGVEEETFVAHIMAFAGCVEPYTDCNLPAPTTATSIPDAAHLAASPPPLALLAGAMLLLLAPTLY
Carbonic anhydrase 2 (Bos taurus), sequence (P00921 2-260 limits assumed): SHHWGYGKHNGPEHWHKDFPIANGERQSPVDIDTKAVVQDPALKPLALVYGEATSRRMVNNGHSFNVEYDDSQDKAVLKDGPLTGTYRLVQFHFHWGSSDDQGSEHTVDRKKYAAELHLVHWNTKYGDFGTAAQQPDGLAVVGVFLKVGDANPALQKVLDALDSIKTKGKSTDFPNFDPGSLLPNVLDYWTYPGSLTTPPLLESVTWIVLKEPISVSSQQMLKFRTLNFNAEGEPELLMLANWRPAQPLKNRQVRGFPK
Carbonic anhydrase 2, sequence (P00921 whole entry): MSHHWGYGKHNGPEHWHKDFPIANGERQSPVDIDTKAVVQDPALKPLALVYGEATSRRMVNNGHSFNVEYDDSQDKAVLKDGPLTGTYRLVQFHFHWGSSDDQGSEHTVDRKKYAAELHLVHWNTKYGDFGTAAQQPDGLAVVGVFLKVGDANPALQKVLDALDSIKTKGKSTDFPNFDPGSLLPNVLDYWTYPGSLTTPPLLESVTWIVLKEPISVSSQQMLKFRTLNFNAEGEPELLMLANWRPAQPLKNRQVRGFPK

| Compound | IC50 [1] | Ki [1] | IC50 ([2]; read-out: IC50) | IC50 [3] | inhibition [4] | IC50 [2] | inhibition [5] |
| --- | --- | --- | --- | --- | --- | --- | --- |
| Cc1ccc(S(=O)(=O)Nc2ccc(S(N)(=O)=O)cc2)cc1 | 222 µM | 91.9 µM | 0.057 µM | 14.5 µM | – | – | – |
| NS(=O)(=O)c1ccc(CCNS(=O)(=O)c2ccc(F)cc2)cc1 | – | – | 0.035 µM | 11.7 µM | 44.1% | – | – |
| Cc1ccc(S(=O)(=O)Nc2ccccc2)cc1 | 0.18 µM | 0.07 µM | – | 9.15 µM | – | – | – |
| NS(=O)(=O)c1ccc(NC(=O)c2ccccc2)cc1 | 70.1 µM | 16.6 µM | – | 3.05 µM | – | – | 48.4% |
| NS(=O)(=O)c1ccc(CNC(=O)c2ccccc2)cc1 | 2.87 µM | 0.918 µM | 0.691 µM | 4.45 µM | – | – | – |
| NS(=O)(=O)c1ccc(CCNC(=O)c2ccc(F)cc2)cc1 | 22.5 µM | 4.51 µM | 0.656 µM | 6.73 µM | – | – | – |
| NS(=O)(=O)c1cccc(NC(=O)c2ccc(F)cc2)c1 | 55.6 µM | 16.2 µM | – | 9.75 µM | – | – | 36.4% |
| CCOc1ccc(NS(=O)(=O)c2ccc(C)cc2)cc1 | 0.31 µM | 0.128 µM | – | 30.1 µM | – | Not Active | – |
| Cc1ccc(S(=O)(=O)Nc2cccc(S(N)(=O)=O)c2)cc1 | 2.24 µM | 0.95 µM | 0.152 µM | 8.27 µM | – | – | – |
| c1ccc([C@H]2CN3CCSC3=N2)cc1 [LEVAMISOLE] | – | 1.81 µM | – | – | – | – | – |
| NS(=O)(=O)c1ccc(NC(=O)c2ccc(F)cc2)cc1 | 58.6 µM | 25.1 µM | – | 5.91 µM | – | – | 47.3% |

The remaining molecules from weak to strong by IC50 [3], led by results:

| IC50 [1] | Ki [1] | IC50 ([2]; read-out: IC50) | IC50 [3] | inhibition [4] | IC50 [2] | inhibition [5] | Compound |
| --- | --- | --- | --- | --- | --- | --- | --- |
| 41.2 µM | 17.6 µM | 0.241 µM | 2.96 µM | – | – | – | Cc1ccc(S(=O)(=O)NCCc2ccc(S(N)(=O)=O)cc2)cc1 |
| 2.94 µM | 1.25 µM | 0.215 µM | 1.35 µM | – | – | – | NS(=O)(=O)c1ccc(CNS(=O)(=O)c2ccc(F)cc2)cc1 |
| 0.15 µM | 0.06 µM | 0.1 µM | 1.27 µM | – | – | – | NS(=O)(=O)c1cccc(NS(=O)(=O)c2ccc(F)cc2)c1 |
| 0.613 µM | 0.299 µM | 0.821 µM | 1.18 µM | – | – | – | NS(=O)(=O)c1ccc(CNC(=O)c2ccc(F)cc2)cc1 |
| 3.26 µM | 1.39 µM | 0.1 µM | 1.13 µM | – | – | – | NS(=O)(=O)c1ccc(NS(=O)(=O)c2ccc(F)cc2)cc1 |
| – | – | – | 0.72 µM | 39.5% | Not Active | – | CCOc1ccc(NS(=O)(=O)c2ccc(F)cc2)cc1 |
| 10.3 µM | 3.96 µM | 0.544 µM | 0.429 µM | – | – | – | NS(=O)(=O)c1ccc(CCNC(=O)c2ccccc2)cc1 |
| 0.115 µM | 0.05 µM | 0.134 µM | 0.14 µM | – | – | – | Cc1ccc(S(=O)(=O)NCc2ccc(S(N)(=O)=O)cc2)cc1 |
